RAM network inh: inhibitors of the yeast RAM network. S. cerevisiae dse1pr::URA3 reporter, 5-FOA growth OD615, 2 d; analog-sensitive cbk1-as2 kinase mutant strain. inhibition, % at 50 µM. 190,000 compounds, 1.8% hits. AID 868;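 active means inhibition above a set limit, 3 SD over mean compound inhibition, cut at about 8.4% in these data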;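 further: inhibition rescues growth on 5-FOA so higher OD means more RAM inhibition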
ABCB1 block: inhibitors of human ABCB1 transporter, ABCG2 counter-screen; CCRF-Adr cells, JC-1 efflux, flow cytometry; inhibition, % at 6.6 µM; P08183; 190,000 compounds, 0.067% hits; in the data active means inhibition above about 40%;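 further: higher value means more JC-1 retained so stronger ABCB1 efflux block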
Lmaj promast: Leishmania major promastigote growth inhibition; 200,000 compounds, 9% hits; Leishmania major promastigotes, resazurin fluorescence viability; inhibition, % at 10 µM; in the data active means inhibition above about 50%;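 further: promastigotes grown with compound for 44 hours at 28 °C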
WT yeast gro inh: growth inhibition of WT yeast, mitochondrial fusion screen; mitochondrial fusion phenotypic screen, WT strain; inhibition, % at 10 µM; 190,000 compounds, 2.1% hits; AID 1362; in the data active means inhibition above about 58%; tested in S. cerevisiae
ABCG2 block: inhibitors of human ABCG2 transporter, ABCB1 counter-screen; 190,000 compounds, 0.1% hits; Q9UNQ0; IgMXP3 cells, JC-1 efflux, flow cytometry; inhibition, % at 6.6 µM;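 active means inhibition above 80%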
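Incubation: cells with compound and JC-1, 10 min at 25 °C, rotating, no wash / Test system: IgMXP3 (ABCG2) plus far-red-tagged CCRF-Adr (ABCB1) cells / Compound dosing: one concentration, 6.6 µM final / Also added: JC-1 fluorescent substrate / Evaluation: efflux inhibition in percent versus controls / Detection: flow cytometry, 530 nm JC-1 signal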
Lmaj promast 1uM: inhibitors of Leishmania major promastigote growth, repeat at 1 uM. inhibition, % at 1 µM. shares compounds with Lmaj promast. L. major promastigote growth, resazurin fluorescence, 48 h. 1,100 compounds, 13% hits;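 active means inhibition above about 50% in both repeat tests, limit read from the data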
Hits are given with their value; i = inactive; nt = not tested or not shown. Hits are enriched below; roughly 12% of the tested compounds scored in any of these assays.

SMILES	RAM network inh	ABCB1 block	Lmaj promast	WT yeast gro inh	ABCG2 block	Lmaj promast 1uM
CN(C)CC(C)(C)NS(=O)(=O)c1ccc(Cl)cc1	i	i	i	i	i	nt
CCOC(=O)C1CCCN(C(=O)c2ccco2)C1 (stereo not drawn)	i	i	i	i	i	nt
CCOc1ccccc1NC(=O)CNS(=O)(=O)c1ccc2nc(C)sc2c1	i	i	i	i	i	nt
CC(C)(C)c1ccc(OCCON2C(=O)CCC2=O)c(Cl)c1	i	i	i	i	i	nt
CC(=O)N(C(C)=O)S(=O)(=O)c1ccc(N=NN2CCCCC2)cc1	i	i	i	i	i	nt
FC(F)(F)c1nc2ccccc2n2c(-c3c(Cl)cccc3Cl)nnc12	i	i	57	i	i	i
COC(=O)c1cccc(Cn2c(Cl)c(/C=N/Nc3ccccc3C)sc2=O)c1	i	i	58	i	i	64
Cc1cccc(NC(=O)COC(=O)CCc2ccc(S(=O)(=O)N3CCOCC3)cc2)c1C	i	i	i	i	i	nt
CCN(CC)CCCOc1nc(C)nc2c1oc1ccccc12	i	i	75	i	i	i
COc1ccccc1NC(=O)CN1CCC(C(=O)c2ccc(F)cc2)CC1	i	i	71	i	i	i
Clc1ccccc1C(c1ccccc1)(c1ccccc1)n1ccnc1	i	i	100	i	i	88
COC(=O)C1=C(C(=O)OC)SC2(S1)C(C(=O)OC)=C(C(=O)OC)SC1=C2c2cccc(C)c2NC1(C)C	i	i	100	i	i	i
O=c1cc(-c2cccc3ccccc23)[nH][nH]1	i	i	80	i	i	i
Cc1ccc2c(c1)N(C(C)C(=O)NCc1cccs1)C(=O)CO2 (stereo not drawn)	i	i	i	i	i	nt
CCOC(=O)c1c(NC(=O)CSc2nnc3c(n2)[nH]c2ccc(F)cc23)sc(C(C)=O)c1C	i	i	i	i	i	nt
COc1ccc(-n2nnnc2SCc2nc3ccccc3s2)cc1	i	i	i	i	i	nt
Cc1cccc(OCCCC(=O)Nc2ccc(N3CCOCC3)cc2)c1	i	i	i	i	i	nt
CC(C)(C)n1nnnc1CN(Cc1cccnc1)Cc1ccccc1Cl	i	i	75	i	i	i
Cc1cc(C)cc(C(=O)N(NC(=O)Nc2ccc(Cl)cc2)C(C)(C)C)c1	i	i	98	i	i	i
O=C1NCC(c2ccccc2)C1C(=O)N/N=C\c1ccc(-c2ccc(Cl)c(Cl)c2)o1 (stereo not drawn)	i	i	59	i	i	i
CCOc1ccc(-n2c(=O)c3sccc3n(Cc3cccc([N+](=O)[O-])c3)c2=O)cc1	i	i	i	i	i	nt
Cc1ccc(Nc2nnc(SC(C)C(=O)Nc3c(C)n(C)n(-c4ccccc4)c3=O)s2)cc1 (stereo not drawn)	i	i	i	i	i	nt
Cc1cccc(C(=O)Nc2nnc(SCC(=O)Nc3ccc4c(c3)oc3ccccc34)s2)c1	i	i	i	i	i	nt
O=C(Cn1cnc2c(nnn2-c2ccccc2)c1=O)N1CCCc2ccccc21	i	i	53	i	i	i
CCCCCCCNC1=CC(=O)CC(c2ccccc2)C1 (stereo not drawn)	i	i	99	i	i	i
SMILES	RAM network inh	ABCB1 block	Lmaj promast	WT yeast gro inh	ABCG2 block	Lmaj promast 1uM
COc1cc(C(C(=O)NC2CCCC2)N(C(=O)Cc2cccs2)C2CC2)cc(OC)c1OC (stereo not drawn)	i	i	i	i	i	nt
CCC(C)NC(=O)COC(=O)c1ccccc1OCC(=O)Nc1ccc(Br)cc1 (stereo not drawn)	i	i	i	i	i	nt
Cc1ccccc1-n1nnnc1Sc1nnnn1-c1ccccc1	i	i	100	i	i	i
CC(C)(C)C1CCC(=NNC(=O)C(=O)NCc2ccco2)CC1 (stereo not drawn)	i	i	i	i	i	nt
N#CCCn1nc(-c2ccc([N+](=O)[O-])cc2)cc1Nc1ccccc1NC(=O)C(F)(F)F	i	i	i	i	i	nt
CC(=O)Oc1c(C)cc(O)c2ccccc12	i	i	82	i	i	i
C/C(CC1CC(COCCC(C)C)OC1=O)=N\NC(N)=S (stereo not drawn)	i	i	i	i	i	nt
N#Cc1cc(Oc2cccc3cccnc23)c(-n2nnc3ccccc32)cc1C#N	i	i	69	i	i	i
Clc1ccc(-c2nnc(Sc3nc4ccccc4o3)c3ccccc23)cc1	i	i	90	i	i	i
CC(=O)NS(=O)(=O)c1cccnc1Nc1ccc(Cl)cc1	i	i	i	i	i	nt
Cc1nnc(Sc2nc3ccccc3o2)c2ccccc12	i	i	64	i	i	i
Nn1cnc2c(c1=O)C1(CCCCC1)Cc1ccccc1-2	i	i	i	i	i	nt
Cc1nc(-c2ccccc2)sc1-c1nc(-c2ccncc2)ncc1S(=O)(=O)c1ccccc1	i	i	58	78	i	i
CCC(=O)NC(=S)Nc1ccc(NC(=O)c2ccc(Br)o2)cc1	i	i	i	i	i	nt
O=C(/C=C/c1cccc([N+](=O)[O-])c1)NCCN1C(=O)S/C(=C\c2cccnc2)C1=O	i	i	60	i	i	i
CN(C)c1ccc(N2CN=C3SCC(=O)N3C2)cc1	i	i	62	i	i	i
N#Cc1c(NC(=O)C2CC(Cl)=CCC2C(=O)O)sc2c1CCCC2 (stereo not drawn)	i	i	i	i	i	nt
O=C(O)c1cccnc1Sc1ccccc1	i	i	56	i	i	i
CCc1ccc2c(c1)C(c1ccc([N+](=O)[O-])cc1)=NNC(c1ccc(Br)cc1)=N2	i	i	i	i	i	nt
Cc1ccc(C[n+]2cccc(-c3ccccc3)c2)c(C)c1	i	i	91	i	i	i
c1ccc(-n2nnnc2Oc2cccc3cccnc23)cc1	i	i	63	i	i	i
Cn1ccnc1SCc1cn2cc(Br)ccc2n1	i	i	82	i	i	i
Cc1c(C)n(CC(O)CNCCO)c2ccccc12 (stereo not drawn)	i	i	i	i	i	nt
O=C(CSc1nc2scc(-c3ccccc3)c2c(=O)[nH]1)NC1CCCCC1	i	i	55	i	i	i
CCOC(=O)c1cc(C(=O)NC(C)c2ccccc2)c(C)[nH]c1=O (stereo not drawn)	i	i	i	i	i	nt
SMILES	RAM network inh	ABCB1 block	Lmaj promast	WT yeast gro inh	ABCG2 block	Lmaj promast 1uM
CC(=O)c1ccc(N2CCN(C(=O)c3cc4c(=O)n(C)c5ccccc5c4n3C)CC2)cc1	nt	nt	nt	i	nt	nt
Cc1ccc(OCCNC(=O)Cc2ccc(F)cc2)cc1	i	i	i	i	i	nt
Cc1ccc(NC2(c3nnnn3-c3c(C)cccc3C)CCCCC2)cc1	i	i	97	82	i	i
O=C(O)c1ccc(/C=C/c2ccc3cccc(O)c3n2)cc1	i	i	i	i	i	nt
CCCCS(=O)(=O)/C=C\C=C/S(=O)(=O)CCCC	i	i	101	88	i	94
CCC(NC(=O)Nc1nnc(C(F)(F)F)s1)(C(F)(F)F)C(F)(F)F	i	i	101	i	i	i
